How the values were obtained:
[1] = target: mu/delta opioid receptors (Homo sapiens, UniProt P35372+P41143); type: cell-based; conditions: mu/delta HEK-293 cells
In short: (§1)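 Calcium release measured in HEK-293 cells stably expressing mu, or both mu and delta, opioid receptors. The dual-transfected cells came from an outside lab, and cDNA for the chimeric Gα subunit Δ6-Gαqi4-myr was used. Signal was read as fluorescence in relative fluorescence units, giving EC50 and ΔRFU. Where a mu agonist and a delta antagonist were combined, they were co-administered at equimolar levels rather than given as a pretreatment.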

[2] = cited from earlier work
[3] = target: mu-delta heteromer (Homo sapiens, UniProt P35372+P41143); assay: immunocytochemical trafficking; type: cell-based; conditions: ligand 1 μM, 30 minutes at 37°C, HEK-293 cells with FL-mu and HA-delta
[4] = target: mu opioid receptors (Homo sapiens, UniProt P35372); type: cell-based; conditions: mu HEK-293 cells
In short: as §1

[5] = cited from earlier work; remark: listed apart in the source

mu opioid receptors, sequence (P35372 whole entry): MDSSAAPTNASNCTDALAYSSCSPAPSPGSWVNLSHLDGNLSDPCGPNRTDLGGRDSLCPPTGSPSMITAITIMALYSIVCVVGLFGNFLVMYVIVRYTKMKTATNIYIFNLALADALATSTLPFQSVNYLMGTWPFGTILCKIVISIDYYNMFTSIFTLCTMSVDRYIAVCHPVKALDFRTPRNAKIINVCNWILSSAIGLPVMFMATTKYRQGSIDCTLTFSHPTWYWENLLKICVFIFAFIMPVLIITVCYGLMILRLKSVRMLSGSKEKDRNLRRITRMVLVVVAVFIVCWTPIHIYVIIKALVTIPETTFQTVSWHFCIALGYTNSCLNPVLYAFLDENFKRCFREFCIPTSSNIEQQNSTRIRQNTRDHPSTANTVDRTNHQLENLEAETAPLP
mu/delta opioid receptors, sequence (P35372 whole entry): as above
mu/delta opioid receptors, sequence (P41143 whole entry): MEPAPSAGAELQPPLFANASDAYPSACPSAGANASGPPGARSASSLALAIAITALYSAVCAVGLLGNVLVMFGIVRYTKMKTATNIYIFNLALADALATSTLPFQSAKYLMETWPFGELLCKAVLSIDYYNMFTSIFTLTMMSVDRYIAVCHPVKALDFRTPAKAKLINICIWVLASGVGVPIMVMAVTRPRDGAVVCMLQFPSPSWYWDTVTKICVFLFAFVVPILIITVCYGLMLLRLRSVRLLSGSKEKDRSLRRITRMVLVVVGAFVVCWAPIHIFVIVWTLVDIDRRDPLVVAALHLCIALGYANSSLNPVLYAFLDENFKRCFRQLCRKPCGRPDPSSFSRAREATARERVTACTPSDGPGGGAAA
mu-delta heteromer, sequence (P35372 whole entry): as the sequence (P35372 whole entry) above
mu-delta heteromer, sequence (P41143 whole entry): as the sequence (P41143 whole entry) above

For `CN1CC[C@]23c4c5ccc(O)c4O[C@H]2[C@H](NC(=O)COCC(=O)NCCCCCCCNC(=O)COCC(=O)Nc2cccc4c6c([nH]c24)[C@@H]2Oc4c(O)ccc7c4[C@@]24CCN(CC2CC2)[C@@H](C7)[C@]4(O)C6)CC[C@@]3(O)[C@H]1C5` [MDAN-21], the “calcium release ΔRFU” value [1] is listed as 468 RFU, the EC50 ([1]; read-out: calcium release EC50) is listed as 412 nM and the antinociception [2] is listed as “potent antinociception”. For the same molecule, the physical dependence [2] was “without tolerance, physical dependence, or place preference”, the tolerance ([2]; mice) was “does not produce tolerance” and the “internalization of mu and delta cell-surface opioid receptors” value [3] was “did not produce significant internalization”. For the same molecule, the “calcium release ΔRFU” value [4] was 420 RFU, the EC50 ([4]; read-out: calcium release EC50) was 851 nM and the place preference [5] was “without tolerance, physical dependence, or place preference”.
